In ChEMBL document CHEMBL1938389, “Jadomycins derived from the assimilation and incorporation of norvaline and norleucine” (J Nat Prod, 2011):
Calls of active or inactive are those of the source. The calls are words filed in the database; no cut-off is given here.

Experiments:
[1] = Cytotoxicity against human NCI60 cells; assay type: functional
Method in brief: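 NCI 60-cell-line screen covering leukemia, NSCLC, colon, CNS, melanoma, ovarian, renal, prostate and breast lines. Five doses spanning 5 log10, top concentration 32 μM. Percent growth and mean optical density measured per NCI protocol. OD plotted against concentration to give GI50, TGI and LC50, reported as median (range) over up to 59 lines.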

Salmonella typhimurium = experiment: Antimicrobial activity against Salmonella enterica Typhimurium C587 by CLSI method; assay type: functional, organism-based; settings: Salmonella enterica subsp. enterica serovar Typhimurium
Method in brief: (§1)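 Broth MIC determination following Clinical and Laboratory Standards Institute methods. Panel: Gram-positive S. aureus C622, MRSA C623, S. epidermidis C960, B. subtilis C971, E. faecalis C625; Gram-negative S. enterica Typhimurium C587, E. coli C498, P. aeruginosa H187. Activity read as minimum inhibitory concentration.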

Escherichia coli = experiment: Antimicrobial activity against Escherichia coli C498 by CLSI method; assay type: functional, organism-based; method in brief: as §1
Pseudomonas aeruginosa = experiment: Antimicrobial activity against Pseudomonas aeruginosa H187 by CLSI method; assay type: functional, organism-based; method in brief: as §1
[2] = test system: Staphylococcus epidermidis; experiment: Antimicrobial activity against Staphylococcus epidermidis C960 by CLSI method; assay type: functional; method in brief: as §1
Staphylococcus aureus = experiment: Antimicrobial activity against methicillin-resistant Staphylococcus aureus isolate C623 by CLSI method; assay type: functional
Nucleic Acid [3] = experiment: Binding affinity to Escherichia coli pUC19 DNA assessed as relaxation of supercoiled DNA at 100 uM by agarose gel electrophoresis; assay type: nucleic-acid assay
Method in brief: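 DNA in 10 mM Tris-Cl pH 8.5, diluted into Tris pH 7.4 (final 5 mM) and NaCl (final 50 mM). Jadomycin added without copper; volume 20 μL; 2 h at 37 °C. Quenched with loading buffer, electrophoresed on 1% agarose containing ethidium bromide (0.75 μg mL−1), 30 min at 8 V cm−1 in 1× TAE. UV visualization.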

Nucleic Acid [4] = experiment: Binding affinity to Escherichia coli pUC19 DNA assessed as relaxation of supercoiled DNA at 0.1 to 100 uM by agarose gel electrophoresis in presence of Cu ions; assay type: nucleic-acid assay
Method in brief: (§2)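 DNA supplied in 10 mM Tris-Cl pH 8.5, diluted into Tris pH 7.4 (final 5 mM) plus NaCl (final 50 mM). Jadomycins premixed 1:1 with Cu(OAc)2 added; final volume 20 μL. Incubated 2 h at 37 °C, quenched with loading buffer, run on 1% agarose with ethidium bromide (0.75 μg mL−1), 30 min at 8 V cm−1 in 1× TAE. Bands visualized by UV transillumination.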

Nucleic Acid [5] = experiment: Binding affinity to Escherichia coli pUC19 DNA assessed as relaxation of supercoiled DNA by agarose gel electrophoresis in presence of Cu ions; assay type: nucleic-acid assay; method in brief: as §2

| SMILES | GI50 [1] [µM] | LC50 [1] [µM] | TGI [1] [µM] | Activity (Salmonella typhimurium) | Activity (Escherichia coli) | Activity (Pseudomonas aeruginosa) | MIC [2] [mg/L] | MIC (Staphylococcus aureus) [mg/L] | Activity (Nucleic Acid [3]) | Activity (Nucleic Acid [4]) | EC50 (Nucleic Acid [5]) [µM] |
| --- | --- | --- | --- | --- | --- | --- | --- | --- | --- | --- | --- |
| CCC[C@@H]1C(=O)OC2c3cc(C)cc(O)c3C3=C(C(=O)c4c(O[C@H]5C[C@@H](O)[C@@H](O)[C@H](C)O5)cccc4C3=O)N21 (mixture of isomers) | 4.9 | 19 | 10 | inactive | inactive | inactive | 4 | 32 | inactive | Dose-dependent effect | 86 |
| CCCC[C@@H]1C(=O)OC2c3cc(C)cc(O)c3C3=C(C(=O)c4c(O[C@H]5C[C@@H](O)[C@@H](O)[C@H](C)O5)cccc4C3=O)N21 (mixture of isomers) | 4.2 | 18 | 8.7 | inactive | inactive | inactive | 4 | 32 | inactive | Dose-dependent effect | 144 |
